Experimental data as given in ChEMBL document CHEMBL4689842, “EUbOPEN Chemogenomics Library wave 1” (2021).

Tests used:
Format in all cases: toxicity, cell-based
Fibroblast [1] = assay: Multiplex assay against human fibroblast
Procedure, shortened: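 On a CQ1 microscope at 37°C and 5% CO2, live cells were imaged after compound addition. They had been stained at seeding with Hoechst33342, BioTracker Green Microtubule Cytoskeleton Dye, MitoTracker Red and Annexin V Alexa Fluor 680. CellPathfinder machine-learning gating assigned cells to Hoechst high-intensity objects or normal cells, normal cells to healthy, pyknosed or fragmented nuclei, and pyknosed cells to mitotic or apoptotic. Tubulin, mitochondrial-mass and membrane-permeability phenotypes are per cents of healthy-nucleus cells.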

HEK-293T = assay: Incucyte cell viability with HEK293T; conditions: human, 10 µM, compound concentration 10 uM; note: filed as whole numbers so only -1 and 0 and 1 occur
Fibroblast [2] = assay: Incucyte cell viability with human fibroblast; conditions: 10 µM, compound concentration 10 uM; note: filed as whole numbers so only -1 and 0 and 1 occur
U2OS = assay: Incucyte cell viability with U2OS; conditions: human, 10 µM, compound concentration 10 uM; note: filed as whole numbers so only -1 and 0 and 1 occur
[3] = 12 h, 1 µM, compound concentration 1 uM, replicate 1
[4] = 12 h, 1 µM, compound concentration 1 uM, replicate 2
[5] = 12 h, 10 µM, compound concentration 10 uM, replicate 1
[6] = 12 h, 10 µM, compound concentration 10 uM, replicate 2
[7] = 24 h, 1 µM, compound concentration 1 uM, replicate 1
[8] = 24 h, 1 µM, compound concentration 1 uM, replicate 2
[9] = 24 h, 10 µM, compound concentration 10 uM, replicate 1
[10] = 24 h, 10 µM, compound concentration 10 uM, replicate 2
[11] = 48 h, 1 µM, compound concentration 1 uM, replicate 1
[12] = 48 h, 1 µM, compound concentration 1 uM, replicate 2
[13] = 48 h, 10 µM, compound concentration 10 uM, replicate 1
[14] = 48 h, 10 µM, compound concentration 10 uM, replicate 2
[15] = 0 h, replicate number 1, timepoint 0 hours
[16] = 0 h, replicate number 2, timepoint 0 hours
[17] = 6 h, replicate number 1, timepoint 6 hours
[18] = 12 h, replicate number 1, timepoint 12 hours
[19] = 18 h, replicate number 1, timepoint 18 hours
[20] = 24 h, replicate number 1, timepoint 24 hours
[21] = 12 h, replicate number 2, timepoint 12 hours

## C=CC(=O)Nc1cc(-n2c(=O)ccc3cnc4ccc(-c5ccc(NS(C)(=O)=O)cc5)cc4c32)ccc1C
Fibroblast [1]; [3]
  Population Apoptotic (%): 52%
  Population Fragmented Nuclei (%): 37%
  Population Healthy Nuclei (%): 32%
  Population Hoechst High Intensity Objects (%): 7%
  Population Membrane Permeable-Phenotype (%): 15%
  Population Mitochondria Different-Phenotype (%): 3%
  Population Mitotic Cells (%): 47%
  Population Normal (%): 92%
  Population Pyknosed Nuclei (%): 29%
  Population Tubulin-Different-Phenotype (%): 30%
  Total Cell Count: 85
Fibroblast [1]; [4]
  Population Apoptotic (%): 33%
  Population Fragmented Nuclei (%): 10%
  Population Healthy Nuclei (%): 77%
  Population Membrane Permeable-Phenotype (%): 0%
  Population Mitochondria Different-Phenotype (%): 10%
  Population Mitotic Cells (%): 66%
  Population Pyknosed Nuclei (%): 12%
  Population Tubulin-Different-Phenotype (%): 10%
  Total Cell Count: 53
Fibroblast [1]; [5]
  Population Apoptotic (%): 51%
  Population Fragmented Nuclei (%): 30%
  Population Healthy Nuclei (%): 39%
  Population Hoechst High Intensity Objects (%): 8%
  Population Membrane Permeable-Phenotype (%): 32%
  Population Mitochondria Different-Phenotype (%): 13%
  Population Mitotic Cells (%): 48%
  Population Normal (%): 91%
  Population Pyknosed Nuclei (%): 30%
  Population Tubulin-Different-Phenotype (%): 55%
  Total Cell Count: 120
Fibroblast [1]; [6]
  Population Apoptotic (%): 76%
  Population Fragmented Nuclei (%): 8%
  Population Healthy Nuclei (%): 54%
  Population Hoechst High Intensity Objects (%): 9%
  Population Membrane Permeable-Phenotype (%): 12%
  Population Mitochondria Different-Phenotype (%): 56%
  Population Mitotic Cells (%): 23%
  Population Normal (%): 90%
  Population Pyknosed Nuclei (%): 36%
  Population Tubulin-Different-Phenotype (%): 52%
  Total Cell Count: 51
Fibroblast [1]; [7]
  Population Apoptotic (%): 54%
  Population Fragmented Nuclei (%): 23%
  Population Healthy Nuclei (%): 44%
  Population Hoechst High Intensity Objects (%): 11%
  Population Membrane Permeable-Phenotype (%): 22%
  Population Mitochondria Different-Phenotype (%): 16%
  Population Mitotic Cells (%): 45%
  Population Normal (%): 88%
  Population Pyknosed Nuclei (%): 31%
  Population Tubulin-Different-Phenotype (%): 38%
  Total Cell Count: 78
Fibroblast [1]; [8]
  Population Apoptotic (%): 55%
  Population Fragmented Nuclei (%): 11%
  Population Healthy Nuclei (%): 76%
  Population Hoechst High Intensity Objects (%): 2%
  Population Membrane Permeable-Phenotype (%): 3%
  Population Mitochondria Different-Phenotype (%): 15%
  Population Mitotic Cells (%): 44%
  Population Normal (%): 97%
  Population Pyknosed Nuclei (%): 11%
  Population Tubulin-Different-Phenotype (%): 22%
  Total Cell Count: 79
Fibroblast [1]; [9]
  Population Apoptotic (%): 50%
  Population Fragmented Nuclei (%): 36%
  Population Healthy Nuclei (%): 39%
  Population Hoechst High Intensity Objects (%): 9%
  Population Membrane Permeable-Phenotype (%): 35%
  Population Mitochondria Different-Phenotype (%): 5%
  Population Mitotic Cells (%): 50%
  Population Normal (%): 90%
  Population Pyknosed Nuclei (%): 23%
  Population Tubulin-Different-Phenotype (%): 50%
  Total Cell Count: 141
Fibroblast [1]; [10]
  Population Apoptotic (%): 84%
  Population Fragmented Nuclei (%): 21%
  Population Healthy Nuclei (%): 32%
  Population Hoechst High Intensity Objects (%): 5%
  Population Membrane Permeable-Phenotype (%): 22%
  Population Mitochondria Different-Phenotype (%): 50%
  Population Mitotic Cells (%): 15%
  Population Normal (%): 94%
  Population Pyknosed Nuclei (%): 46%
  Population Tubulin-Different-Phenotype (%): 33%
  Total Cell Count: 59
Fibroblast [1]; [11]
  Population Apoptotic (%): 61%
  Population Fragmented Nuclei (%): 32%
  Population Healthy Nuclei (%): 43%
  Population Hoechst High Intensity Objects (%): 6%
  Population Membrane Permeable-Phenotype (%): 25%
  Population Mitochondria Different-Phenotype (%): 3%
  Population Mitotic Cells (%): 38%
  Population Normal (%): 93%
  Population Pyknosed Nuclei (%): 24%
  Population Tubulin-Different-Phenotype (%): 34%
  Total Cell Count: 79
Fibroblast [1]; [12]
  Population Apoptotic (%): 0%
  Population Fragmented Nuclei (%): 28%
  Population Healthy Nuclei (%): 65%
  Population Hoechst High Intensity Objects (%): 12%
  Population Membrane Permeable-Phenotype (%): 19%
  Population Mitochondria Different-Phenotype (%): 7%
  Population Mitotic Cells (%): 100%
  Population Normal (%): 87%
  Population Pyknosed Nuclei (%): 6%
  Population Tubulin-Different-Phenotype (%): 21%
  Total Cell Count: 72
Fibroblast [1]; [13]
  Population Apoptotic (%): 78%
  Population Fragmented Nuclei (%): 39%
  Population Healthy Nuclei (%): 43%
  Population Hoechst High Intensity Objects (%): 18%
  Population Membrane Permeable-Phenotype (%): 29%
  Population Mitochondria Different-Phenotype (%): 4%
  Population Mitotic Cells (%): 21%
  Population Normal (%): 81%
  Population Pyknosed Nuclei (%): 17%
  Population Tubulin-Different-Phenotype (%): 56%
  Total Cell Count: 135
Fibroblast [1]; [14]
  Population Apoptotic (%): 100%
  Population Fragmented Nuclei (%): 56%
  Population Healthy Nuclei (%): 42%
  Population Hoechst High Intensity Objects (%): 15%
  Population Membrane Permeable-Phenotype (%): 33%
  Population Mitochondria Different-Phenotype (%): 1%
  Population Mitotic Cells (%): 0%
  Population Normal (%): 85%
  Population Pyknosed Nuclei (%): 0%
  Population Tubulin-Different-Phenotype (%): 50%
  Total Cell Count: 140
HEK-293T; [15]
  Growth Rate: 0
HEK-293T; [16]
  Growth Rate: 1
HEK-293T; [17]
  Growth Rate: 0
HEK-293T; [18]
  Growth Rate: 0
HEK-293T; [19]
  Growth Rate: 0
HEK-293T; [20]
  Growth Rate: 0
Fibroblast [2]; [15]
  Growth Rate: 0
Fibroblast [2]; [17]
  Growth Rate: 1
Fibroblast [2]; 6 h, replicate number 2, timepoint 6 hours
  Growth Rate: 0
Fibroblast [2]; [18]
  Growth Rate: 1
Fibroblast [2]; [21]
  Growth Rate: 0
Fibroblast [2]; [19]
  Growth Rate: 1
Fibroblast [2]; 18 h, replicate number 2, timepoint 18 hours
  Growth Rate: 0
Fibroblast [2]; [20]
  Growth Rate: 1
Fibroblast [2]; 24 h, replicate number 2, timepoint 24 hours
  Growth Rate: 0
U2OS; [15]
  Growth Rate: 0
U2OS; [16]
  Growth Rate: 1
U2OS; [17]
  Growth Rate: 1
U2OS; [18]
  Growth Rate: 1
U2OS; [21]
  Growth Rate: 0
U2OS; [19]
  Growth Rate: 0
U2OS; [20]
  Growth Rate: 0
